The structures appear in SMILES notation.

The target in one assay is Sigma non-opioid intracellular receptor 1 (Homo sapiens, UniProt Q99720). Description: Displacement of (+)-[3H]-pentazocine from recombinant human sigma 1 receptor expressed in baculovirus infected Sf9 insect cell membranes after 90 mins by scintillation counting method. In short, it runs like this: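 Human σ1 cloned in pFastBac, baculovirus-expressed in Sf9 cells (infected at 4 x 10⁶ cells/mL, 27 °C, harvested 48 h); washed membranes, 2.5 µg protein per reaction in 50 mM Tris pH 8.0 with 10 nM [³H](+)-pentazocine and 8 competitor concentrations 10 pM–100 µM; 90 min at 37 °C; filtration on PEI-soaked glass fiber filters; scintillation counting; two or three independent experiments in triplicate.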
Sequence of Sigma non-opioid intracellular receptor 1 (Q99720 whole entry): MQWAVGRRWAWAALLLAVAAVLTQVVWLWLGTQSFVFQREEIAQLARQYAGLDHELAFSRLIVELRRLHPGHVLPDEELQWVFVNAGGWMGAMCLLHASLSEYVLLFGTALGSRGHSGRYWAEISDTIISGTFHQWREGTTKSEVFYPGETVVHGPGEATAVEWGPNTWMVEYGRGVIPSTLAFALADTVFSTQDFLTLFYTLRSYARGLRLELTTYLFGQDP
With `CC(C)(C)c1ccc(CCCN2CCOCC2)cc1`, the Ki (commonly the dissociation constant of the complex between target and ligand, obtained from inhibition or displacement) was 0.0026 µM.
Take `C[C@@H]1CN(CCCc2ccc(C(C)(C)C)cc2)C[C@@H](C)O1` (relative stereo): the Ki was found to be 0.0023 µM.
Regarding `c1ccc(CCCN2CCOCC2)cc1`, the Ki was found to be 0.706 µM.
Regarding `CC1CCN(CCCc2ccc(C(C)(C)C)cc2)CC1`, the Ki worked out at 0.0054 µM.
The same measure, in the same setting: to `CC1CN(CCCc2ccc(C(C)(C)C)cc2)CC(C)O1` (mixture of isomers) belongs 0.0084 µM; to `CC(C)(C)c1ccc(CCCN2CCCCC2)cc1`, 0.0015 µM.

Tested on in another assay: not listed separately
Description: Selectivity ratio of Ki for recombinant rat sigma 2 receptor to Ki for recombinant human sigma 1 receptor.
As to `CC(C)(C)c1ccc(CCCN2CCOCC2)cc1`, the Ratio Ki is 360.
Still for that read-out and setting: to `C[C@@H]1CN(CCCc2ccc(C(C)(C)C)cc2)C[C@@H](C)O1` (relative stereo) belongs 29; to `c1ccc(CCCN2CCOCC2)cc1`, 3; to `CC1CCN(CCCc2ccc(C(C)(C)C)cc2)CC1`, 3.
Same read-out and setting: the same measure for `CC1CN(CCCc2ccc(C(C)(C)C)cc2)CC(C)O1` (mixture of isomers): 9; for `CC(C)(C)c1ccc(CCCN2CCCCC2)cc1`: 21.

A further assay has as its target T1, Sigma intracellular receptor 2 (Rattus norvegicus, UniProt Q5U3Y7).
T1 sequence (Q5U3Y7 whole entry): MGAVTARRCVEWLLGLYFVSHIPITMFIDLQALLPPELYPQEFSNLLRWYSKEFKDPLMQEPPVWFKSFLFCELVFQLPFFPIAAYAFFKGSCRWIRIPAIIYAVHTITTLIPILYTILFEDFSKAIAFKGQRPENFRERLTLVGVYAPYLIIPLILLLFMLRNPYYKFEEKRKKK
Description: Displacement of (+)-[3H]-ditolylguanidine from recombinant rat sigma 2 receptor expressed in rat PC12 cell membranes after 90 mins in presence of sigma 1 receptor blocker (+)-SKF-10047 by scintillation counting method. The method, boiled down: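 PC-12 cell membranes (12-30 µg protein per reaction) in 50 mM Tris pH 8.0 with 30 nM [³H]DTG plus 1.8 µM (+)-SKF-10,047 to block σ1 sites; competitor at graded concentrations; 90 min at 37 °C; filtration through 0.3% PEI-soaked glass fiber filters; scintillation counting; two or three independent experiments in triplicate.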
In the case of `CC(C)(C)c1ccc(CCCN2CCOCC2)cc1`, the Ki came to 0.93 µM.
As to `C[C@@H]1CN(CCCc2ccc(C(C)(C)C)cc2)C[C@@H](C)O1` (relative stereo), the Ki came out at 0.0661 µM.
On to `c1ccc(CCCN2CCOCC2)cc1`, for which the Ki was determined as 2.02 µM.
Consider `CC(Cc1ccc(C(C)(C)C)cc1)CN1C[C@@H](C)O[C@@H](C)C1` (some centres undefined) [FENPROPIMORPH], for which the Ki was 0.854 µM.
For the compound `CC1CCN(CCCc2ccc(C(C)(C)C)cc2)CC1`, the Ki is 0.0138 µM.
The same measure, in the same setting: to `CC1CN(CCCc2ccc(C(C)(C)C)cc2)CC(C)O1` (mixture of isomers) belongs 0.0779 µM; to `CC(C)(C)c1ccc(CCCN2CCCCC2)cc1`, 0.0315 µM.

The values are drawn from ChEMBL document CHEMBL4020768 (Bioorg Med Chem Lett, 2017).
